This is a sample that favours compounds with a hit; in the whole collection about 4.1% have one here.
KCNQ1 act: human KCNQ1 channel potentiation or activation; P51787; CHO-K1 KCNQ1, thallium flux FluxOR fluorescence; hits give high values; B-score at 10 µM; 0.35% of 310,000 active;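 active means fluorescence ratio B-score, a plate-corrected score, at least three library SD, with initial intensity B-score within 5 SD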
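Assay system: CHO-K1 cells stably expressing KCNQ1; Medium: assay buffer with matched DMSO; Also added: K+/Tl+ depolarizing stimulus; Dosing: single dose; Timing: dye 90 min, compound 20 min, room temperature; Measured by: kinetic FluxOR thallium fluorescence, 10-s 1-Hz baseline, 110-s post-stimulus read; Read-out: peak-minus-minimum fluorescence over initial fluorescence, negative-control normalized, B-scored.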
Cl transport mod: modulators of human KCC2 chloride dependent transport | Q9H2X9 | KCC2 cells, thallium flux FluoZin-2 fluorescence | B-score of Tl+ flux slope (higher = more flux/activation; lower = inhibition) at 10 µM | 2.2% of 190,000 active;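 active means thallium flux slope and its plate-corrected score both differing from the plate sample mean at a set confidence after two filtering rounds, in either direction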;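 further: slope of fluorescence scaled to starting intensity during 10 to 20 s after thallium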
KCNK9 inh: inhibitors of human KCNK9 two-pore domain potassium channel. HEK293 KCNK9, FluxOR thallium flux fluorescence; hits give low values. 1.2% of 310,000 active. B-score at 10 µM. Q9NPC2. AID 488922;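 active means ratio B-score over 3 SD below the library mean, with starting fluorescence within 5 SD of its mean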;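 further: negative B-score means less thallium flux so channel inhibition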
hERG protect: compounds protecting human hERG from proarrhythmic drug block | Q12809 | CHO-hERG, FluxOR thallium flux, dofetilide IC70 present | activation (rescue from dofetilide block), less the hit threshold, % at 10 µM | 0.51% of 310,000 active;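 active means activation above the mean of controls blocked by dofetilide plus 5 SD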;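 further: thallium influx through hERG after potassium depolarization seen as dye fluorescence rise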
Target sequence (Q12809 whole entry, looked up): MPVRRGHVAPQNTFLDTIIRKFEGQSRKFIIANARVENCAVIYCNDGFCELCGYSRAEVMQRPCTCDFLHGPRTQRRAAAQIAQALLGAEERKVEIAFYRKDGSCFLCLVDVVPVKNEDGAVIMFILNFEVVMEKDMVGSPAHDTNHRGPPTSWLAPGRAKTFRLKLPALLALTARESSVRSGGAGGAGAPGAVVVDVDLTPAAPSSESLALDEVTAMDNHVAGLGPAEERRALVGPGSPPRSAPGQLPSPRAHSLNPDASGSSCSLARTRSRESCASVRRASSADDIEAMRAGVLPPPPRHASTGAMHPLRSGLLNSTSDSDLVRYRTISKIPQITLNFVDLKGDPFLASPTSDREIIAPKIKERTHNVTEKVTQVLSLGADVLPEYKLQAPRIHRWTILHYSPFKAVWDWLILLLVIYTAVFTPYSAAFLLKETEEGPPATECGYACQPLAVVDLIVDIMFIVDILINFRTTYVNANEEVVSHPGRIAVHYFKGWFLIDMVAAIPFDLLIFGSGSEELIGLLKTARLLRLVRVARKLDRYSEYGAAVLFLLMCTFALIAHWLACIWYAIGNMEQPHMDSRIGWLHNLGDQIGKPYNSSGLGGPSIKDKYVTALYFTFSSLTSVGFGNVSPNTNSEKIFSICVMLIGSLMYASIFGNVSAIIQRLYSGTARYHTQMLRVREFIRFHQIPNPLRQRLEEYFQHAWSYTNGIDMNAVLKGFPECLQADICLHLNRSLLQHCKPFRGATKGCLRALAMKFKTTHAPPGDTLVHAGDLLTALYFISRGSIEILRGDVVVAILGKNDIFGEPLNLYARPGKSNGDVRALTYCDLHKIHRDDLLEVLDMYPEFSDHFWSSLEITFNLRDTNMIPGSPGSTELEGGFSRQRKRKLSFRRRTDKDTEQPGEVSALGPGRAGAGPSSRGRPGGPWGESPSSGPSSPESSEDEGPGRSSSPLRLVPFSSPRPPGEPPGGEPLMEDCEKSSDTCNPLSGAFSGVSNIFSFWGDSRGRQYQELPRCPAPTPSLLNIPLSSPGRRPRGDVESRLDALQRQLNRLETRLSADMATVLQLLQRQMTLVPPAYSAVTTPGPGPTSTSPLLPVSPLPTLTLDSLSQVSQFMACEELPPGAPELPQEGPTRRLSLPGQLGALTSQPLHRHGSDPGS
KCNQ1 inh: blocks the human KCNQ1 potassium channel. P51787. CHO-K1 KCNQ1, FluxOR thallium flux fluorescence; hits give high values. B-score at 10 µM. 1.3% of 310,000 active. AID 2642;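 active means compounds whose thallium flux B-score, printed positive for inhibition, exceeds three library SD while starting fluorescence stays within three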;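 further: channel opened by potassium depolarization with thallium stimulus after 20 min compound exposure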
KCNK3 inh: human KCNK3 channel inhibition, primary screen. AID 602410. B-score at 10 µM. CHO-KCNK3 thallium flux, FluxOR fluorescence; hits give low values. 0.84% of 340,000 active. O14649;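 active means B-score under library mean minus 4 SD, starting fluorescence ratio at most library mean plus 5 SD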;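 further: more negative B-score means stronger inhibition of thallium flux through KCNK3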
KCNK9 block conf: confirmation of human KCNK9 potassium channel inhibitors. shares compounds with KCNK9 inh. HEK293 KCNK9 cells, FluxOR thallium flux fluorescence. inhibition, % at 10 µM. 43% of 4,900 active. AID 492992;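 active means thallium signal inhibited by more than 5 SD of the compound-free buffer control wells, on both duplicate plates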;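 further: 0% = assay buffer control wells without compound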
Kir21 sel: selectivity of KCNK9 modulators against mouse Kir2.1. shares compounds with KCNK9 inh. Kir2.1 cells, FluxOR thallium flux fluorescence. inhibition, % at 10 µM. 4% of 4,900 active. AID 492993;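 active means thallium signal drop more than 5 SD beyond the mean of the no-compound control wells, seen in both duplicate plates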;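 further: signal is fluorescence rise after thallium addition divided by baseline fluorescence; plate controls were assay buffer only for no effect and full block by chlorpromazine control for full effect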
HEK293 Tl ctr: second counter-screen for KCNK9 modulators: effect in non-induced cells; shares compounds with KCNK9 inh; non-induced KCNK9-HEK293, FluxOR thallium flux; inhibition, % at 10 µM; 40% of 4,900 active; AID 492997;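 active means thallium signal drop beyond 5 SD of the untreated control mean, on both duplicate plates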;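 further: plate controls were buffer only IC0 wells for no effect and SID17386958 at its maximal inhibitory level for full effect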
Active calls of the source: *; i = inactive; x = not tested or not shown.

SMILES | KCNQ1 act | Cl transport mod | KCNK9 inh | hERG protect | KCNQ1 inh | KCNK3 inh | KCNK9 block conf | Kir21 sel | HEK293 Tl ctr
COc1ccc(C/C(C)=N/NC(=S)Nc2ccc(Cl)cc2)cc1 | i | 1.98 | i | -8.3 | i | i | x | x | x
COc1ccccc1CNC(=O)CSCc1cnn(-c2ccccc2)c1-n1cccc1 | i | -2.67 | i | -10.5 | i | i | i | i | i
COc1ccc(CN(C)C(=O)c2ccc(Oc3ccccc3)cc2)cc1F | i | x | i | -13.5 | i | i | x | x | x
COc1ccc(NC(=O)CCN(c2ccc(OC)cc2)S(=O)(=O)c2ccc(C)c(C)c2)cc1 | x | x | x | x | x | i | x | x | x
CCCNC(=O)c1onc(CSc2ccc(Cl)cc2)c1C(=O)NCCOC | i | x | i | -5.1 | i | i | x | x | x
O=C(NNC(=O)c1cc2ccccc2o1)c1ccc(F)cc1 | x | x | x | x | x | i | x | x | x
Cc1ccc(NC(=O)CSc2ccccc2NC(=O)c2ccccc2Cl)cc1Cl | i | -0.0431 | -9.73* | -8.8 | i | i | 55.5%* | i | i
O=C(C[C@H]1C(=O)N(CCc2ccccc2)C[C@@H]1Cc1ccccc1)Nc1ccccc1 | i | x | i | -3.8 | i | i | x | x | x
CCOC(=O)c1c(NC(=O)C2CCCO2)sc(C(N)=O)c1C (centres undefined) | i | 1.07 | i | -5.5 | i | i | x | x | x
CCOCCCNC(=S)NCCNc1nc2ccc(C)cc2cc1C#N | i | 0.0233 | -8.33* | -8.5 | i | i | i | i | i
O=C1c2ccccc2C(=O)N1CC#CCN1CCN(C(c2ccccc2)c2ccccc2)CC1 | i | 0.00709 | i | -11.8 | i | i | i | i | i
COc1ccc(NC(=O)c2coc(C)c2)cc1 | i | x | i | -6.6 | i | i | x | x | x
Cc1ccc(S(=O)(=O)N2CCN(C(=O)CSc3ncc(C(F)(F)F)cc3Cl)CC2)cc1 | i | x | i | -5.6 | i | i | i | i | i
CCOC(=O)c1[nH]c(C)c(C(=O)OCCOc2cccc(C)c2)c1C | i | -0.471 | i | -6.4 | i | i | x | x | x
N#CC(C#N)=C1SC(=Nc2ccccc2)C(=Nc2ccccc2)N1c1ccccc1 | x | x | x | x | x | i | x | x | x
CC(C)(C)OC(=O)N(Cc1ccccc1)Cc1cccc(OCc2cccc(NC(=O)c3ccccc3)c2)c1 | x | x | x | x | x | i | x | x | x
Cc1ccc(-c2nn(-c3cc(Cl)ccc3[N+](=O)[O-])c(=O)c3ccccc23)cc1C | i | x | i | -9.1 | i | i | i | i | i
COc1cccc(CN(C)Cc2nc(Cc3ccccc3Cl)no2)c1 | i | -0.521 | i | -5.8 | i | i | i | i | i
Cc1ccc(NC2CCCN(C(=O)C3CCCC3)C2)cc1C (centres undefined) | i | x | i | -6.3 | i | i | i | i | i
CC1CN(C(=O)CSc2nnc(-c3ccccc3)o2)CC(C)O1 (centres undefined) | i | x | i | -5.8 | i | i | x | x | x
Cc1ccccc1-c1nc(CS(=O)CC(=O)NC(C)CCc2ccccc2)c(C)o1 (centres undefined) | i | x | i | -13.2 | i | i | x | x | x
COc1ccc(OC)c(NC(=S)N(CCc2c(C)[nH]c3ccccc23)Cc2cccs2)c1 | i | -0.209 | -9.1* | -8.3 | i | i | 31.5%* | i | 31.0%*
CCn1c(SCc2ccc(Cl)cc2Cl)nc2nc3c(cc2c1=O)CCCC3 | i | x | i | -12.7 | i | i | i | i | i
COc1ccc(CN2CCN(Cc3ccccc3C(F)(F)F)CC2)c(OC)c1 | i | x | i | -10.8 | i | i | i | i | i
O=C(Cc1coc2cc3c(cc12)CCC3)OCc1cc(=O)n2c(n1)sc1ccccc12 | i | 0.567 | i | -15.9 | i | i | i | i | i
SMILES | KCNQ1 act | Cl transport mod | KCNK9 inh | hERG protect | KCNQ1 inh | KCNK3 inh | KCNK9 block conf | Kir21 sel | HEK293 Tl ctr
CNc1oc(C)nc1S(=O)(=O)c1ccc(C)cc1 | i | x | i | -0.4 | i | i | x | x | x
CCOC(=O)C1(Cc2ccc(OC)cc2)CCN(S(C)(=O)=O)CC1 | i | -1.13 | i | -3.6 | i | i | x | x | x
Cc1cccc(N2CCN(C(=O)COc3ccc4c(c3)CCC4)CC2C)c1 (centres undefined) | x | x | x | x | x | i | x | x | x
COc1ccc2c(c1)c(C(=O)N/N=C/c1ccc(OC)c(OC)c1)c(C)n2C | i | -0.544 | i | -3.5 | i | i | x | x | x
Cc1ccc(N=C(NOCc2ccc(Cl)cc2Cl)c2nonc2N)c(C)c1 | i | 0.106 | -16.1* | -2.7 | i | i | 77.0%* | i | 45.5%*
COc1ccc(CNC(=O)CSCc2cnn(-c3ccccc3)c2-n2cccc2)cc1 | i | -2.58 | i | -15.6 | i | i | i | i | i
Fc1ccc2c(c1)C1C=CCC1C(c1cc3c(cc1Br)OCO3)N2 (centres undefined) | i | 1.24 | -13.3* | -9.7 | i | i | 49.0%* | i | 48.0%*
COc1cccc(OCCNC(=O)c2cc([N+](=O)[O-])cc([N+](=O)[O-])c2)c1 | i | -1.08 | i | -8.6 | i | i | x | x | x
CSc1nc(C(=O)N2CCCC(Nc3ccc(C)c(C)c3)C2)cs1 (centres undefined) | i | x | i | -6.7 | i | i | i | i | i
Cc1ccc(NC(=O)CN2CCc3cc4c(cc3C2C)OCCCO4)cc1C (centres undefined) | i | x | i | -11.2 | i | i | i | i | 31.0%*
Cc1cc(C)c(OCC(=O)OCC(=O)NCc2cccs2)c(C)c1 | i | x | i | 0.2 | i | i | x | x | x
CN(C)S(=O)(=O)c1cccc(NC(=O)COC(=O)c2c[nH]c(=O)[nH]c2=O)c1 | i | -0.763 | i | 3.3 | i | i | x | x | x
O=c1c2ccccc2oc2ccc(-c3ccc4cc[nH]c4c3)cc12 | x | x | x | x | x | i | x | x | x
Cc1nc(C(=O)N2CCCC(N3CCN(c4ccccc4C)CC3)C2)cs1 (centres undefined) | i | x | i | -10.0 | i | i | i | i | i

Assay outcomes: PubChem BioAssay, several laboratories
